According to ChEMBL document CHEMBL3769372, “Specific Inhibitors of HIV Capsid Assembly Binding to the C-Terminal Domain of the Capsid Protein: Evaluation of 2-Arylquinazolines as Potential Antiviral Compounds” (J Med Chem, 2016):
pIC50, pKd: −log10 of the molar value. Residues, ends and D or L forms follow the SMILES beside them.

Columns and labels:
[1] = molecular target: T1, Structural capsid protein (Human immunodeficiency virus 1, UniProt Q76129); test: Binding affinity to recombinant N-terminal GST-tagged HIV1 NL4-3 capsid C-terminal domain (146 to 231 residues) incubated for 2 hrs by alphascreen assay
In short: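 AlphaScreen competition: GST-fused CA (60 nM) on glutathione acceptor beads and biotinylated peptide (30 nM) on streptavidin donor beads, beads 10 µg/ml. Buffer was PBS, 0.05% Tween 20, 2 mM DTT. Compounds were titrated 0.2–200 µM and incubated 2 h at RT, with emission read at 520–620 nm. Inhibition was normalized to DMSO-only (max) and buffer (min) controls.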

[2] = Cytotoxicity against human TZM-bl cells assessed as cell viability at 10 uM after 48 hrs by MTS assay relative to control; assay type: cell-based; details: read-out: Activity
In short: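 TZM-bl cells (DMEM, 10% FBS, 10 mM HEPES) incubated with compound at 37 °C, 5% CO2 for 48 h in parallel with the infectivity assay; viability by MTS read-out. Tested in triplicate at 10 µM final, with titration 0.625–20 µM; values normalized to DMSO-only treated cells.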

[3] = tested on: Human immunodeficiency virus 1; test: Antiviral activity against HIV1 NL4-3 infected in human TZM-bl cells assessed as inhibition of viral replication administered 6 hrs postinfection measured 48 hrs by luciferase reporter gene assay; assay type: functional, organism-based; details: Human immunodeficiency virus 1, NL4-3, TZM-bl
In short: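 TZM-bl cells infected with NL4-3 stock (from MT-4 co-culture) at MOI 1; at 6 h p.i. medium replaced with DMEM containing compound, refreshed at 30 h p.i.; supernatants collected at 52 h p.i. and titrated on fresh TZM-bl cells; infection read by luciferase at 48 h p.i.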

[4] = molecular target: T1, Structural capsid protein; test: Binding affinity to HIV1 NL4-3 capsid at 25 degC by isothermal titration calorimetry
In short: (§1)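 ITC at 25 °C (Auto-iTC200) in 30 mM MES pH 6.0, 10% glycerol, 2 mM 2-mercaptoethanol, 2% DMSO. Protein and peptide concentrations were set by HPLC amino acid analysis. 320–350 µM peptide ligand was injected in 2 µl steps into 23–33 µM protein until saturated. A buffer-only injection control was run, and titrations were repeated in two buffers of differing ionization enthalpy.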

[5] = Binding affinity to recombinant HIV1 NL4-3 capsid N183A mutant by isothermal titration calorimetry; parameters: species or system Human immunodeficiency virus 1
In short: (§2)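 Point mutants made by PCR, expressed solubly in E. coli BL21(DE3)RIL, enriched by ammonium sulphate fractionation (20–50%), then MonoS cation exchange (pH 5.5) and Superdex75 gel filtration. Binding by ITC at 25 °C in 30 mM MES pH 6.0, 10% glycerol, 2 mM 2-mercaptoethanol, 2% DMSO. 320–350 µM peptide ligand was injected in 2 µl steps into 23–33 µM protein, with a buffer-only control.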

[6] = molecular target: T1, Structural capsid protein; test: Binding affinity to HIV1 NL4-3 capsid C-terminal domain (146 to 231 residues) by isothermal titration calorimetry; in short: as §1
[7] = Binding affinity to recombinant HIV1 NL4-3 capsid Y169A mutant by isothermal titration calorimetry; parameters: species or system Human immunodeficiency virus 1; in short: as §2
[8] = tested on: Human immunodeficiency virus 1; test: Selectivity ratio of Kd for recombinant HIV1 NL4-3 capsid N183A mutant to Kd for full length HIV1 capsid (1 to 231 residues)
In short: (§3)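 Ratio of ITC-derived KD for each mutant CA to KD for wild-type CA. Titrations were at 25 °C in 30 mM MES pH 6.0, 10% glycerol, 2 mM 2-mercaptoethanol, 2% DMSO. Peptide ligand (320–350 µM) was injected into 23–33 µM protein, with a buffer-only control.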

[9] = Binding affinity to recombinant HIV1 NL4-3 capsid L211A mutant by isothermal titration calorimetry; parameters: species or system Human immunodeficiency virus 1; in short: as §2
[10] = Binding affinity to recombinant HIV1 NL4-3 capsid L211S mutant by isothermal titration calorimetry; parameters: species or system Human immunodeficiency virus 1; in short: as §2
[11] = tested on: Human immunodeficiency virus 1; test: Selectivity ratio of Kd for recombinant HIV1 NL4-3 capsid L211S mutant to Kd for full length HIV1 capsid (1 to 231 residues); in short: as §3
[12] = tested on: Human immunodeficiency virus 1; test: Selectivity ratio of Kd for recombinant HIV1 NL4-3 capsid E187A mutant to Kd for full length HIV1 capsid (1 to 231 residues); in short: as §3
[13] = tested on: Human immunodeficiency virus 1; test: Selectivity ratio of Kd for recombinant HIV1 NL4-3 capsid L211A mutant to Kd for full length HIV1 capsid (1 to 231 residues); in short: as §3
[14] = molecular target: T1, Structural capsid protein; test: Binding affinity to full length HIV1 NL4-3 capsid (1 to 231 residues) by isothermal titration calorimetry; in short: as §1
[15] = Binding affinity to recombinant HIV1 NL4-3 capsid E187A mutant by isothermal titration calorimetry; parameters: species or system Human immunodeficiency virus 1; in short: as §2
[16] = tested on: Human immunodeficiency virus 1; test: Selectivity ratio of Kd for recombinant HIV1 NL4-3 capsid Y169A mutant to Kd for full length HIV1 capsid (1 to 231 residues); in short: as §3
[17] = molecular target: T1, Structural capsid protein; test: Binding affinity to HIV1 NL4-3 dimeric capsid C-terminal domain (146 to 231 residues) by isothermal titration calorimetry
In short: (§4)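 VP-ITC at 25 °C in 30 mM MES pH 6.0 with 10% glycerol, 2 mM 2-mercaptoethanol and 2% DMSO; protein concentrations by HPLC amino acid analysis. Ligand concentration was estimated by UV spectra after centrifugation to remove precipitate. 9 µl aliquots of 31 µM ligand went into 3.9 µM CA dimer or 3.1 µM CA CTD dimer to saturation. Ligand-into-buffer heat was subtracted.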

[18] = molecular target: T1, Structural capsid protein; test: Binding affinity to full length HIV1 NL4-3 dimeric capsid (1 to 231 residues) by isothermal titration calorimetry; in short: as §4

T1 sequence (Q76129 whole entry, the tested form may be a part): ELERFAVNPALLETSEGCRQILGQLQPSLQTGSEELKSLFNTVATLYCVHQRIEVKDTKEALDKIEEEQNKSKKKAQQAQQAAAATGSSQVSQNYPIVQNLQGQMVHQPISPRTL

`CC(=O)c1ccc(Nc2nc(-c3cccnc3)nc3ccccc23)cc1` gave a pIC50 [1] of 4.85, a viability at 48 h, 10 µM [2] of 93% and a pIC50 [3] of 5.10.

In the case of `N#Cc1ccc(Nc2nc(-c3ccncc3)nc3ccccc23)cc1`, the pIC50 [1] was 5.40, the viability at 48 h, 10 µM [2] was 96% and the pIC50 [3] was under 5.00.

With `O=C(O)c1ccc(Nc2nc(-c3ccncc3)nc3ccccc23)cc1` the pIC50 [1] was under 4.00, the viability at 48 h, 10 µM [2] was 98% and the pIC50 [3] was under 5.00.

In the case of `CCOC(=O)c1ccc(Nc2nc(-c3cccnc3)nc3ccccc23)cc1`, the pIC50 [1] was 4.33, the viability at 48 h, 10 µM [2] was 84% and the pIC50 [3] was 5.33.

`CCNS(=O)(=O)c1ccc(Nc2nc(-c3cccnc3)nc3ccccc23)cc1` gave a pIC50 [1] of under 4.00, a viability at 48 h, 10 µM [2] of 97% and a pIC50 [3] of under 5.00.

In the case of `CC(=O)c1ccc(Nc2nc(-c3ccncc3)nc3ccccc23)cc1`, the pIC50 [1] was 5.05, the viability at 48 h, 10 µM [2] was 96% and the pIC50 [3] was 5.34.

With `O=C(c1ccc(Nc2nc(-c3cccnc3)nc3ccccc23)cc1)C(F)(F)F` the pIC50 [1] was under 4.00 and the viability at 48 h, 10 µM [2] was 62%.

For `CS(=O)(=O)c1ccc(Nc2nc(-c3ccncc3)nc3ccccc23)cc1`, the pIC50 [1] was under 4.00, the viability at 48 h, 10 µM [2] was 97% and the pIC50 [3] was under 5.00.

For `O=C(O)c1ccc(-c2nc(-c3ccccc3)c(-c3ccccc3)[nH]2)cc1`, the pKd [4] was 4.07.

With `CC[C@H](C)[C@H](N)C(=O)N[C@H](C(=O)N[C@@H](Cc1ccccc1)C(=O)N[C@@H](CCC(=O)O)C(=O)N[C@@H](CC(=O)O)C(=O)N[C@@H](CC(C)C)C(=O)N[C@@H](CC(C)C)C(=O)N[C@@H](CC(=O)O)C(=O)N[C@@H](Cc1ccc(O)cc1)C(=O)N[C@@H](Cc1ccc(O)cc1)C(=O)NCC(=O)N1CCC[C@H]1C(N)=O)[C@@H](C)O` (H-ITFEDLLDYYGP-NH2) the pKd [5] was 4.28, the pKd [6] was 5.52 and the pKd [7] was 4.89. For the same molecule, the Selectivity ratio [8] was 13, the pKd [9] was 4.82 and the pKd [10] was 4.08. It also gave a Selectivity ratio [11] of 21, a Selectivity ratio [12] of 1 and a Selectivity ratio [13] of 4. It also gave a pKd [14] of 5.40, a pKd [15] of 5.30 and a Selectivity ratio [16] of 3.

`CCNC(=O)c1ccc(Nc2nc(-c3cccnc3)nc3ccccc23)cc1` gave a pIC50 [1] of under 4.00, a viability at 48 h, 10 µM [2] of 97% and a pIC50 [3] of under 5.00.

For `O=C(NCCO)c1ccc(Nc2nc(-c3cccnc3)nc3ccccc23)cc1`, the pIC50 [1] was under 4.00, the viability at 48 h, 10 µM [2] was 100% and the pIC50 [3] was under 5.00.

For `NS(=O)(=O)c1ccc(Nc2nc(-c3cccnc3)nc3ccccc23)cc1`, the pIC50 [1] was 4.10, the viability at 48 h, 10 µM [2] was 98% and the pIC50 [3] was under 5.00.

Molecule `CCOC(=O)c1ccc(Nc2nc(-c3ccncc3)nc3ccccc23)cc1` has a pKd [5] of 6.05, a Selectivity ratio [8] of 7 and a pIC50 [1] of 5.10. For the same molecule, the pKd [10] was 5.72, the pKd [17] was 7.42 and the viability at 48 h, 10 µM [2] was 96%. It also gave a Selectivity ratio [11] of 14, a pIC50 [3] of under 5.00 and a pKd [14] of 6.85. It also gave a pKd [18] of 6.85.

For `CC(O)c1ccc(Nc2nc(-c3cccnc3)nc3ccccc23)cc1` (stereo not drawn), the pIC50 [1] was under 4.00, the viability at 48 h, 10 µM [2] was 98% and the pIC50 [3] was under 5.00.

Molecule `CCOC(=O)Cc1ccc(Nc2nc(-c3cccnc3)nc3ccccc23)cc1` has a pIC50 [1] of under 4.00, a viability at 48 h, 10 µM [2] of 98% and a pIC50 [3] of under 5.00.

Work on `CCOC(=O)c1cccc(Nc2nc(-c3cccnc3)nc3ccccc23)c1` yielded a pIC50 [1] of 4.17, a viability at 48 h, 10 µM [2] of 83% and a pIC50 [3] of 5.30.

Work on `CCOC(=O)c1cccc(Nc2nc(-c3ccncc3)nc3ccccc23)c1` yielded a pIC50 [1] of 4.68, a viability at 48 h, 10 µM [2] of 96% and a pIC50 [3] of 5.28.

Work on `CON(C)C(=O)c1ccc(Nc2nc(-c3cccnc3)nc3ccccc23)cc1` yielded a pIC50 [1] of 4.43, a viability at 48 h, 10 µM [2] of 97% and a pIC50 [3] of under 5.00.

`CSc1ccc(Nc2nc(-c3ccncc3)nc3ccccc23)cc1` gave a viability at 48 h, 10 µM [2] of 95% and a pIC50 [3] of 5.00.

In the case of `OC(c1ccc(Nc2nc(-c3cccnc3)nc3ccccc23)cc1)(C(F)(F)F)C(F)(F)F`, the pIC50 [1] was under 4.00 and the viability at 48 h, 10 µM [2] was 46%.

For `O=C(NCCF)c1ccc(Nc2nc(-c3cccnc3)nc3ccccc23)cc1`, the pIC50 [1] was 5.52, the viability at 48 h, 10 µM [2] was 90% and the pIC50 [3] was under 5.00.

With `C[S+]([O-])c1ccc(Nc2nc(-c3ccncc3)nc3ccccc23)cc1` (stereo not drawn) the pIC50 [1] was under 4.00, the viability at 48 h, 10 µM [2] was 98% and the pIC50 [3] was under 5.00.

Molecule `CC(=O)c1cccc(Nc2nc(-c3cccnc3)nc3ccccc23)c1` has a pIC50 [1] of 4.52, a viability at 48 h, 10 µM [2] of 89% and a pIC50 [3] of 5.10.

Molecule `OC(c1ccc(Nc2nc(-c3cccnc3)nc3ccccc23)cc1)C(F)(F)F` (stereo not drawn) has a pIC50 [1] of under 4.00, a viability at 48 h, 10 µM [2] of 87% and a pIC50 [3] of 5.00.

`CONC(=O)c1ccc(Nc2nc(-c3cccnc3)nc3ccccc23)cc1` showed a pIC50 [1] of 4.20, a viability at 48 h, 10 µM [2] of 99% and a pIC50 [3] of under 5.00.

For `CCOC(=O)c1ccccc1Nc1nc(-c2ccncc2)nc2ccccc12`, the pIC50 [1] was 4.43, the viability at 48 h, 10 µM [2] was 97% and the pIC50 [3] was under 5.00.

In the case of `NC(=O)c1ccc(Nc2nc(-c3ccncc3)nc3ccccc23)cc1`, the pIC50 [1] was under 4.00, the viability at 48 h, 10 µM [2] was 97% and the pIC50 [3] was under 5.00.

With `CCOC(=O)c1ccc(Nc2nc(-c3cccnc3C)nc3ccccc23)cc1` the pIC50 [1] was 4.85, the viability at 48 h, 10 µM [2] was 100% and the pIC50 [3] was under 5.00.
